Measured values: ChEMBL document CHEMBL1148722, “Discovery and optimization of p38 inhibitors via computer-assisted drug design” (J Med Chem, 2007)

Assays:
Blood = test: Inhibition of LPS-induced TNFalpha production in human whole blood; type: functional, tissue-based
Procedure, shortened: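 Fresh heparinized human whole blood was preincubated 30 min at 37 °C with serially diluted compound in type AB serum. It was then stimulated with E. coli LPS 0111:B4 (50 ng/mL final) for 5 h at 37 °C. Plasma TNFα was measured by ELISA, DELFIA or electrochemiluminescence against an on-plate standard curve. EC50 came from cross-plate duplicate 11-point curves fitted to a 4-parameter logistic, as the geometric mean over ≥3 donors.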

[1] = Clearance in Sprague-Dawley rat at 1 mg/kg, iv; type: ADME, organism-based; parameters: dose 1 mg/kg, route intravenous; details: in vivo
Procedure, shortened: (§1)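 Male Sprague-Dawley rats, fasted overnight with food returned about 4 h post-dose, three per group. One group got 1 mg/kg as a ~15 s i.v. push via femoral vein catheter at 1 mL/kg. The other got 10 mg/kg by oral gavage at 10 mL/kg. Plasma was analysed by noncompartmental pharmacokinetic methods.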

[2] = Cmax in Sprague-Dawley rat at 10 mg/kg, po; type: ADME, organism-based; parameters: dose 10 mg/kg, route oral; details: in vivo; procedure, shortened: as §1
Mus musculus [3] = test: Inhibition of LPS-induced TNFalpha production in BALB/c mouse at 10 mg/kg, po; type: functional
Procedure, shortened: (§2)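 Female Balb/c mice (~20 g) were gavaged with compound in cremophor about 30 min before i.v. LPS (E. coli 0111:B4, 1.0 µg/mouse) plus D-gal (50 mg/kg) in pyrogen-free saline. After 1 h, blood was taken by cardiac puncture under anaesthesia. Serum TNFα was measured by ELISA in duplicate, and compound level by HPLC.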

[4] = Bioavailability in Sprague-Dawley rat at 10 mg/kg, po; type: ADME, organism-based; details: in vivo; procedure, shortened: as §1
[5] = target: Mitogen-activated protein kinase 9 (Homo sapiens, UniProt P45984); test: Inhibition of JNK2
Mus musculus [6] = test: Inhibition of LPS-induced TNFalpha production in BALB/c mouse at 3 mg/kg, po; type: functional; procedure, shortened: as §2
[7] = target: Tyrosine-protein kinase Lyn (Homo sapiens, UniProt P07948); test: Inhibition of Lyn
Sequence of Tyrosine-protein kinase Lyn (P07948 whole entry): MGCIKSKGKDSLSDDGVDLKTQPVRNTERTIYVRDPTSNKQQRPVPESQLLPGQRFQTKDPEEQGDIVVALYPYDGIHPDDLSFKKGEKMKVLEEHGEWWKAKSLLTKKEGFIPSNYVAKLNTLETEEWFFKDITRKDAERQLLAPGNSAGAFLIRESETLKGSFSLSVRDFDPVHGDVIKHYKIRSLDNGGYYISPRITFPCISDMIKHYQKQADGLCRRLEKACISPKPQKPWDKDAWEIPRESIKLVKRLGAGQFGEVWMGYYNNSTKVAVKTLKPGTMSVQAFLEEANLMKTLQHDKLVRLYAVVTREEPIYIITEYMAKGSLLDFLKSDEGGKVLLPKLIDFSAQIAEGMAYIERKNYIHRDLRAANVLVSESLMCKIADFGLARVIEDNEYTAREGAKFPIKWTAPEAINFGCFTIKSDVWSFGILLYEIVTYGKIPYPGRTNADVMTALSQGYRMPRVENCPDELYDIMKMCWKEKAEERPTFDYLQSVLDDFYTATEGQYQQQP

Sequence of Mitogen-activated protein kinase 9 (P45984 whole entry): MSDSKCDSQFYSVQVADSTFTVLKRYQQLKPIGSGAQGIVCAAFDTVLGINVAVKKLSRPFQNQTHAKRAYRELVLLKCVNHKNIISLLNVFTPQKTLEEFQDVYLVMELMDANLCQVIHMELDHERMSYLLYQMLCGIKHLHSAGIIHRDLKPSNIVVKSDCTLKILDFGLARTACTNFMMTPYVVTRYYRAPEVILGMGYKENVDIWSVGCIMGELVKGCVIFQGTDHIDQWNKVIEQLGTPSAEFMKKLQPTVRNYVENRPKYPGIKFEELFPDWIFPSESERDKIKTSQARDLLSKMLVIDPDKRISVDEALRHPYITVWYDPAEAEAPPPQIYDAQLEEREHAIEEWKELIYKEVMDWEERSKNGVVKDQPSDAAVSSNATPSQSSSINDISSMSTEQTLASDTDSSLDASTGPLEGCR

## COc1c(NC(=O)c2cc3ccccc3s2)cc(C(C)(C)C)cc1NS(C)(=O)=O
Blood
  IC50: > 10000 nM

## COc1c(NC(=O)c2cc3ccccc3[nH]2)cc(C(C)(C)C)cc1NS(C)(=O)=O
Blood
  IC50: > 10000 nM

## COc1c(NC(=O)c2cc3c(NC(=O)c4cccnc4)cccc3s2)cc(C(C)(C)C)cc1NS(C)(=O)=O
Blood
  IC50: > 10000 nM

## COc1c(NC(=O)c2cc3cccc(NC(=O)c4cccnc4)c3s2)cc(C(C)(C)C)cc1NS(C)(=O)=O
[1]
  clearance: 19 mL/min/kg
Blood
  IC50: 1100 nM
[2]
  Cmax: 5200 ng/mL
Mus musculus [3]
  inhibition in vivo at 10 mg/kg: 60%
[4]
  bioavailability: 57%

## COc1c(NC(=O)c2cc3cccc(NC(=O)c4cccnc4)c3n2C)cc(C(C)(C)C)cc1NS(C)(=O)=O
[1]
  clearance: 3 mL/min/kg
Blood
  IC50: 3600 nM
[2]
  Cmax: 9000 ng/mL
Mus musculus [3]
  inhibition in vivo at 10 mg/kg: 60%
[4]
  bioavailability: 90%

## CNc1ccc(C(=O)Nc2cccc3cc(C(=O)Nc4cc(C(C)(C)C)cc(NS(C)(=O)=O)c4OC)sc23)cn1
Blood
  IC50: 1100 nM

## CNc1ccc(C(=O)Nc2cccc3cc(C(=O)Nc4cc(C(C)(C)C)cc(NS(C)(=O)=O)c4OC)n(C)c23)cn1
Blood
  IC50: 500 nM

## COc1c(NC(=O)c2cc3cccc(NC(=O)c4ccc(NCCN(C)C)nc4)c3s2)cc(C(C)(C)C)cc1NS(C)(=O)=O
Blood
  IC50: 650 nM

## COc1c(NC(=O)c2cc3cccc(NC(=O)c4ccc(NCCN5CCOCC5)nc4)c3n2C)cc(C(C)(C)C)cc1NS(C)(=O)=O
Blood
  IC50: 250 nM

## COc1c(NC(=O)c2cc3cccc(NC(=O)c4ccc(NC5CC5)nc4)c3s2)cc(C(C)(C)C)cc1NS(C)(=O)=O
[1]
  clearance: 4 mL/min/kg
Blood
  IC50: 180 nM
[2]
  Cmax: 2400 ng/mL
Mus musculus [3]
  inhibition in vivo at 10 mg/kg: 98%
[5]
  IC50: 16 nM
Mus musculus [6]
  inhibition in vivo at 3 mg/kg: 80%
[7]
  IC50: 230 nM
[4]
  bioavailability: 51%

## COc1c(NC(=O)c2cc3cccc(NC(=O)c4ccc(NCC5CC5)nc4)c3s2)cc(C(C)(C)C)cc1NS(C)(=O)=O
Blood
  IC50: 670 nM

## COc1c(NC(=O)Nc2ccc(OCCN3CCOCC3)c3ccccc23)cc(C(C)(C)C)cc1NS(C)(=O)=O
Blood
  IC50: 1060 nM

## COc1c(NC(=O)Nc2cccc3ccccc23)cc(C(C)(C)C)cc1NS(C)(=O)=O
Blood
  IC50: > 10000 nM

## COc1c(NC(=O)c2cc3cccc(NC(=O)c4ccc(N(C)C)nc4)c3s2)cc(C(C)(C)C)cc1NS(C)(=O)=O
Blood
  IC50: 2200 nM

## COc1c(NC(=O)c2cc3ccccc3n2C)cc(C(C)(C)C)cc1NS(C)(=O)=O
Blood
  IC50: > 10000 nM

## COc1c(NC(=O)c2cc3cccc(NC(=O)c4ccc(N)nc4)c3s2)cc(C(C)(C)C)cc1NS(C)(=O)=O
Blood
  IC50: 430 nM

## COc1c(NC(=O)c2cc3ccccc3o2)cc(C(C)(C)C)cc1NS(C)(=O)=O
Blood
  IC50: > 10000 nM

## COc1c(NC(=O)c2cc3cccc(NC(=O)c4ccc(NCCN(C)C)nc4)c3n2C)cc(C(C)(C)C)cc1NS(C)(=O)=O
Blood
  IC50: 700 nM

## COc1c(NC(=O)c2cc3cccc(NC(=O)c4ccc(NC5CC5)nc4)c3n2C)cc(C(C)(C)C)cc1NS(C)(=O)=O
[1]
  clearance: 5 mL/min/kg
Blood
  IC50: 140 nM
[2]
  Cmax: 14000 ng/mL
Mus musculus [3]
  inhibition in vivo at 10 mg/kg: 75%
Mus musculus [6]
  inhibition in vivo at 3 mg/kg: 60%
[4]
  bioavailability: 51%

## COc1c(NC(=O)c2cc3cccc(NC(=O)c4ccc(NCC5CC5)nc4)c3n2C)cc(C(C)(C)C)cc1NS(C)(=O)=O
Blood
  IC50: 150 nM

## COCCNc1ccc(C(=O)Nc2cccc3cc(C(=O)Nc4cc(C(C)(C)C)cc(NS(C)(=O)=O)c4OC)sc23)cn1
Blood
  IC50: 130 nM

## COCCNc1ccc(C(=O)Nc2cccc3cc(C(=O)Nc4cc(C(C)(C)C)cc(NS(C)(=O)=O)c4OC)n(C)c23)cn1
Blood
  IC50: 160 nM

## COc1c(NC(=O)c2cc3cccc(NC(=O)c4ccc(NCCN5CCOCC5)nc4)c3s2)cc(C(C)(C)C)cc1NS(C)(=O)=O
Blood
  IC50: 550 nM

## Cc1ccc(-n2nc(C(C)(C)C)cc2NC(=O)Nc2ccc(OCCN3CCOCC3)c3ccccc23)cc1 [DORAMAPIMOD]
[1]
  clearance: 1.7 mL/min/kg
[2]
  Cmax: 10900 ng/mL
Mus musculus [3]
  inhibition in vivo at 10 mg/kg: 60%
[4]
  bioavailability: 76%
